Reference: ChEMBL document CHEMBL1137681, “Design, synthesis and characterization of N9/N7-substituted 6-aminopurines as VEGF-R and EGF-R inhibitors” (Eur J Med Chem, 2009)
The source made the active and inactive calls. No cut-off for these calls is given here.

Legend:
[1] = target: T1, Aurora kinase A (Homo sapiens) (UniProt O14965); assay: Inhibition of Aurora A up to 100 uM
T1 sequence (whole entry): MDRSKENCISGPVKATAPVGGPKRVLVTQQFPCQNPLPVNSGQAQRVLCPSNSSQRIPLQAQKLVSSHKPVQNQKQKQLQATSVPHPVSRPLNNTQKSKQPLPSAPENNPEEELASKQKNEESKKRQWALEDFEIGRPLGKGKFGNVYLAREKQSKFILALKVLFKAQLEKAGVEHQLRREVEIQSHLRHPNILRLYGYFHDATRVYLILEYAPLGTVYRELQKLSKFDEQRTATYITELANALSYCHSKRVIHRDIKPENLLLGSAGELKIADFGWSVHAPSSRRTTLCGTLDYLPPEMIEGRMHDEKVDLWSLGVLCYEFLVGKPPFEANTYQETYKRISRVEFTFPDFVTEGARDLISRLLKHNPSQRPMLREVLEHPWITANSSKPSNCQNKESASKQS
How it was run: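 Buffer was HEPES-NaOH pH 7.5 with MgCl2, MnCl2, vanadate, DTT, PEG20000 and 1% DMSO. Run 80 min at 30 °C, quenched with 2% H3PO4, NaCl-washed, then scintillation-counted. IC50 fitted from 10 concentrations tested once each.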

[2] = test system: Serine/threonine-protein kinase B-raf (Homo sapiens), P15056 [V600E]; assay: Inhibition of BRAF V600E mutant
Sequence of Serine/threonine-protein kinase B-raf (Homo sapiens), P15056 [V600E] (P15056 whole entry V600E): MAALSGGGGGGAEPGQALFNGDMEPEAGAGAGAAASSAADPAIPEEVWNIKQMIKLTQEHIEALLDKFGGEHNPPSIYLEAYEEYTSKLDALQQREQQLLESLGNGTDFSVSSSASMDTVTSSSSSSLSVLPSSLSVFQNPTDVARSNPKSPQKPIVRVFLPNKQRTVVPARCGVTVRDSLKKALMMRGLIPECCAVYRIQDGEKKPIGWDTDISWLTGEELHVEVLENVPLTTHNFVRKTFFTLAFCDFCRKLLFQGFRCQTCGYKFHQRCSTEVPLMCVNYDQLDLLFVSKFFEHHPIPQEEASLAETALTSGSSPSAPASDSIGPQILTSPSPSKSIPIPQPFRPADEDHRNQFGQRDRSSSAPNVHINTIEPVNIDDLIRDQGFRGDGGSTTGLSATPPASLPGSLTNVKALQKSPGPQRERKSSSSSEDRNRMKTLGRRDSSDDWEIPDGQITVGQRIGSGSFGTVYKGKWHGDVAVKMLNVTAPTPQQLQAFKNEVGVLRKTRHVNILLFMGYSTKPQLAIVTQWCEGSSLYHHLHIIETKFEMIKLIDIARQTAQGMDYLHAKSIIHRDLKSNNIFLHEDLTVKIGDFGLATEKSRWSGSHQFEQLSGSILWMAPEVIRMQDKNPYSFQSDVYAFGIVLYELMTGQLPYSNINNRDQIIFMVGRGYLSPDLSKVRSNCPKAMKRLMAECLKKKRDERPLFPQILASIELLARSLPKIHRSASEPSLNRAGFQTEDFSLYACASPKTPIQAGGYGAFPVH

[3] = target: Cyclin-dependent kinase 2 (Homo sapiens) (UniProt P24941); assay: Inhibition of CDK2/cyclin A up to 100 uM
How it was run: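 Buffer was HEPES-NaOH pH 7.5 with MgCl2/MnCl2, vanadate, DTT, PEG20000 and 1% DMSO. Run 80 min at 30 °C, H3PO4 stop, NaCl wash, scintillation read-out. IC50 from 10 concentrations, singlicate.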

[4] = target: Cyclin-dependent kinase 4/cyclin D1 (Homo sapiens) (UniProt P11802+P24385); assay: Inhibition of CDK4/Cyclin D1 up to 100 uM; assay type: protein-complex assay
How it was run: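 Buffer: HEPES-NaOH pH 7.5, Mg2+/Mn2+, vanadate, DTT, PEG20000, 1% DMSO. Incubated 80 min at 30 °C, stopped with 2% H3PO4, washed with 0.9% NaCl, and counted by scintillation. IC50 from 10 concentrations, singlicate.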

[5] = target: Mitogen-activated protein kinase kinase kinase 8 (Homo sapiens) (UniProt P41279); assay: Inhibition of COT
Sequence of Mitogen-activated protein kinase kinase kinase 8 (Homo sapiens) (P41279 whole entry): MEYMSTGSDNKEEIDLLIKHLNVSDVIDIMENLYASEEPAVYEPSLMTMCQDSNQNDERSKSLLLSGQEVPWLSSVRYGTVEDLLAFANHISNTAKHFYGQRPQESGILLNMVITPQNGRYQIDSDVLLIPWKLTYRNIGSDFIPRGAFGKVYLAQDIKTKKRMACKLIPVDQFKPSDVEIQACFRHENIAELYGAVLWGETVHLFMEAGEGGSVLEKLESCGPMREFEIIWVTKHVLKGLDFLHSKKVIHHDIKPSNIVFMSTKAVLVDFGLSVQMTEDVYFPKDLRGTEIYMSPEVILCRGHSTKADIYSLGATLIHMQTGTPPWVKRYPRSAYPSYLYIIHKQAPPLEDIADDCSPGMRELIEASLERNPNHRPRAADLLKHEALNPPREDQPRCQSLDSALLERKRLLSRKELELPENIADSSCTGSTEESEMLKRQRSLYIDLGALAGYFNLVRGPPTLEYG

[6] = target: Receptor-type tyrosine-protein kinase FLT3 (Homo sapiens) (UniProt P36888); assay: Inhibition of FLT3 up to 100 uM
[7] = target: Hepatocyte growth factor receptor (Homo sapiens) (UniProt P08581); assay: Inhibition of MET up to 100 uM
Sequence of Hepatocyte growth factor receptor (Homo sapiens) (P08581 whole entry): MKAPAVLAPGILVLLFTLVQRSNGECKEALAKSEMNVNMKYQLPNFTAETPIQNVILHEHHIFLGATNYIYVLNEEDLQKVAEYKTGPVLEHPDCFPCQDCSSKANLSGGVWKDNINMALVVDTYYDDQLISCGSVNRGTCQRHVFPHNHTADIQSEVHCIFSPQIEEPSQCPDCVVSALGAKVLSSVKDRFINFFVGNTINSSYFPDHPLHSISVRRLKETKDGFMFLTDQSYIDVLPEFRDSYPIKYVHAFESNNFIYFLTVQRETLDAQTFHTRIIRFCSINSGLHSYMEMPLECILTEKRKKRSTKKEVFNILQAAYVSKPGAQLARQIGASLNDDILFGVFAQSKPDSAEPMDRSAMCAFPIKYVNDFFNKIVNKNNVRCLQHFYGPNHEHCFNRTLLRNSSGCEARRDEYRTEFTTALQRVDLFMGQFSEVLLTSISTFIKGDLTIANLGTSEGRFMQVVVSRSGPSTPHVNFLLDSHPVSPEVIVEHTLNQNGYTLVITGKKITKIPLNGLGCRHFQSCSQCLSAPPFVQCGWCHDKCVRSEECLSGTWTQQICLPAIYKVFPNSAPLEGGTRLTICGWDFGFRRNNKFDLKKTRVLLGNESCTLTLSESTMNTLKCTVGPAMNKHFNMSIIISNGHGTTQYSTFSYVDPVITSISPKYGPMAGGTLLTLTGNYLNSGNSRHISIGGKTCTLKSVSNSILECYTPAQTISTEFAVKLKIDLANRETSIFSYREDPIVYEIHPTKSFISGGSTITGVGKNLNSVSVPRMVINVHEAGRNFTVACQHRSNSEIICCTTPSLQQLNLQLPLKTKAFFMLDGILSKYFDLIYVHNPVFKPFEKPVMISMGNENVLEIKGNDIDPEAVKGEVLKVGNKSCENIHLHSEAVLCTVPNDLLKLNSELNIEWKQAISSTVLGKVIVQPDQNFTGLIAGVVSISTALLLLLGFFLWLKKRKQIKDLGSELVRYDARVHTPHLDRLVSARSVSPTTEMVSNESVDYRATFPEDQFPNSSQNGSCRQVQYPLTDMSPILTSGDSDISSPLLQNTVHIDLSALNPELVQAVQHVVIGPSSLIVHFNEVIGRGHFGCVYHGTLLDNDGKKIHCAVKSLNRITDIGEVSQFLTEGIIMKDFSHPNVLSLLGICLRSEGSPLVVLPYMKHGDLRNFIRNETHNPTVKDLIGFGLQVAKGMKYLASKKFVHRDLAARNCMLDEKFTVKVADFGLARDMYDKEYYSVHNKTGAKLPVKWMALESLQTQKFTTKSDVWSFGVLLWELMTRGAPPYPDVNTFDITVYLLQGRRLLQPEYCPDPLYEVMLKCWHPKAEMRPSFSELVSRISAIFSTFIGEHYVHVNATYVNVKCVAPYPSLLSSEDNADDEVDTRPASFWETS

[8] = target: Casein kinase II subunit alpha (Homo sapiens) (UniProt P68400); assay: Inhibition of CK2alpha1
Sequence of Casein kinase II subunit alpha (Homo sapiens) (P68400 whole entry, looked up): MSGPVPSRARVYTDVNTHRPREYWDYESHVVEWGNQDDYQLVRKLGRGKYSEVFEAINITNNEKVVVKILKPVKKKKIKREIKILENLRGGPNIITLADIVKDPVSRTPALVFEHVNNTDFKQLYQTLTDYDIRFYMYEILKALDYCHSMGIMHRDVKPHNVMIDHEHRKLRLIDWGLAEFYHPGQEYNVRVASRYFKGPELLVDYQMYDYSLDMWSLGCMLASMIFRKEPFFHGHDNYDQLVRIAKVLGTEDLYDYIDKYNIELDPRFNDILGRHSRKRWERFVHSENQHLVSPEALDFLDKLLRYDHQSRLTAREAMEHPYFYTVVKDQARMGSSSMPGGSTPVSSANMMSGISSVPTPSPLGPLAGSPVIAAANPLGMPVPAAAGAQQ
How it was run: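 Run in HEPES-NaOH pH 7.5 with MgCl2, MnCl2, orthovanadate, DTT, PEG20000 and 1% DMSO at 30 °C for 80 min. IC50 from 10 concentrations, singlicate.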

[9] = target: T2, NUAK family SNF1-like kinase 1 (Homo sapiens) (UniProt O60285); assay: Inhibition of ARK5 up to 100 uM
T2 sequence (whole entry): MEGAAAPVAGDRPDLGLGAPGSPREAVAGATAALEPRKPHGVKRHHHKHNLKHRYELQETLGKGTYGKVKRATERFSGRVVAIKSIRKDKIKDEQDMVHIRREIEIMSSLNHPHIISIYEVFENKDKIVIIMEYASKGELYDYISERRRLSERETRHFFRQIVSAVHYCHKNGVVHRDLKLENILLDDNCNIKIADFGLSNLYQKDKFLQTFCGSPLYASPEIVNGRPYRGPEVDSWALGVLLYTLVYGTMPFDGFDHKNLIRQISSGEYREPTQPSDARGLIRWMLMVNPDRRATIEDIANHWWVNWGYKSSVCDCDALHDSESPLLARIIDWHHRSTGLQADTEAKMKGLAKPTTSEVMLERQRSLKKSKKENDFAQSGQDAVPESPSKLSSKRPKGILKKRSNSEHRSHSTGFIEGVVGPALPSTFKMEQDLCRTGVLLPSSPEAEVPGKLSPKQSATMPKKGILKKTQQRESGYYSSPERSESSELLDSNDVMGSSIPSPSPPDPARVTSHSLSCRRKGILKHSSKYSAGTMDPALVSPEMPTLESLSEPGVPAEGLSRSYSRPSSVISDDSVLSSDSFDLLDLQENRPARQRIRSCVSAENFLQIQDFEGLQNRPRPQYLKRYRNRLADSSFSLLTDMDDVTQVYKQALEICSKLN

[10] = target: Receptor tyrosine-protein kinase erbB-2 (Homo sapiens, UniProt P04626); assay: Inhibition of ERBB2
Sequence of Receptor tyrosine-protein kinase erbB-2 (P04626 whole entry): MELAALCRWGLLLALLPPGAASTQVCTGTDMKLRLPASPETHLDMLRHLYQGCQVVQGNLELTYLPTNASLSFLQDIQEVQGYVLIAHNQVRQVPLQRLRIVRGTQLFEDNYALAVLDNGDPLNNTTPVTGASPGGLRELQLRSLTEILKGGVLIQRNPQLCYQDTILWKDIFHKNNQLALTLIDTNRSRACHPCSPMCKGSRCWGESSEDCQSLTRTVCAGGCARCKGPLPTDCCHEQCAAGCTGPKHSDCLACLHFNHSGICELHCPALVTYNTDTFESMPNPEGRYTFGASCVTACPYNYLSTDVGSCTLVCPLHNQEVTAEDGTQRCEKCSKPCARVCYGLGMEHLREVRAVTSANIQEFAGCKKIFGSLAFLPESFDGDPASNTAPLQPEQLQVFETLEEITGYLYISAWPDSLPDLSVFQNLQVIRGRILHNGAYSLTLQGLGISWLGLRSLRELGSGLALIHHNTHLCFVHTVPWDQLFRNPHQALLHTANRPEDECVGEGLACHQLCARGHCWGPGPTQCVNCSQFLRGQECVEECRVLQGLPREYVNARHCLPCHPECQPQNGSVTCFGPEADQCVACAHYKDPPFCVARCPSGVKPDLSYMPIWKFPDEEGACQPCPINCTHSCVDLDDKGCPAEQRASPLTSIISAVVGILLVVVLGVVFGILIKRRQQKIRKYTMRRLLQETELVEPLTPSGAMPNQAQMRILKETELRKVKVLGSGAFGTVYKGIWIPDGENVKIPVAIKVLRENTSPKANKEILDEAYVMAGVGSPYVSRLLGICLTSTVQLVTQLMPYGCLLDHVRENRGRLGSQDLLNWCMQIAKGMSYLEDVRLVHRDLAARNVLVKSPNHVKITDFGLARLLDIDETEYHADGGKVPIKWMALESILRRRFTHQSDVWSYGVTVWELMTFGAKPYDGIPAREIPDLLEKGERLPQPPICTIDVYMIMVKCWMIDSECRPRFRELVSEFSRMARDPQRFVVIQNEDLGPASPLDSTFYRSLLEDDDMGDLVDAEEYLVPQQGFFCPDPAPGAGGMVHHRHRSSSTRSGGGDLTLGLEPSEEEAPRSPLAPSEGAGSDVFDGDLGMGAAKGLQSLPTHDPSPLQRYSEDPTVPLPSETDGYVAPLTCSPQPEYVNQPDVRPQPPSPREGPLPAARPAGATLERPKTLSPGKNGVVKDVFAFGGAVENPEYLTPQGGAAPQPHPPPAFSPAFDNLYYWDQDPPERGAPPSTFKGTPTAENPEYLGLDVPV
How it was run: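 Buffer: HEPES-NaOH pH 7.5, Mg2+/Mn2+, vanadate, DTT, PEG20000, 1% DMSO. Incubated 30 °C for 80 min, stopped with 2% H3PO4, washed, and scintillation-counted. IC50 from 10 concentrations in singlicate.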

[11] = target: Proto-oncogene tyrosine-protein kinase Src (Homo sapiens, UniProt P12931); assay: Inhibition of SRC
Sequence of Proto-oncogene tyrosine-protein kinase Src (P12931 2-536 limits assumed): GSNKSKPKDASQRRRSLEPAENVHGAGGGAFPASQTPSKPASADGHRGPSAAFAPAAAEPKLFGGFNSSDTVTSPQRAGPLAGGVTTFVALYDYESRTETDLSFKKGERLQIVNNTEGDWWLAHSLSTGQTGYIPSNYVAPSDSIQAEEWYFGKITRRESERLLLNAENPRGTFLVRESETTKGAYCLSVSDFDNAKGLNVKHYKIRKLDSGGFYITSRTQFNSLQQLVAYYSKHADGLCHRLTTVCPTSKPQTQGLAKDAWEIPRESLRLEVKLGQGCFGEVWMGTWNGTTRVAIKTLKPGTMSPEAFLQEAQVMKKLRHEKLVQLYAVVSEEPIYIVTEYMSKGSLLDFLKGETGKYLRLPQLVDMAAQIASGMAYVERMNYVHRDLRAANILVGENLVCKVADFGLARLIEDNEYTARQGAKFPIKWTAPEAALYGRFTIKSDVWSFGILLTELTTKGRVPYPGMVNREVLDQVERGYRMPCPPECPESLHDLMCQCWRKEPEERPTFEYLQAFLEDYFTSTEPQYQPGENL

inhibition [1]	inhibition [2]	inhibition [3]	inhibition [4]	inhibition [5]	inhibition [6]	inhibition [7]	inhibition [8]	inhibition [9]	inhibition [10]	inhibition [11]	IC50 [11] [µM]	IC50 [10] [µM]	Structure (SMILES)
inactive	inactive	inactive	inactive	inactive	inactive	inactive	inactive	inactive					Nc1ncnc2c1ncn2CC(=O)c1ccccc1
inactive	inactive	inactive	inactive	inactive	inactive	inactive	inactive	inactive	inactive	inactive			Nc1ncnc2c1ncn2CC(=O)c1ccccn1
inactive	inactive	inactive	inactive	inactive	inactive	inactive	inactive	inactive	inactive		75		Nc1ncnc2c1ncn2CC(=O)c1cccnc1
inactive	inactive	inactive	inactive	inactive	inactive	inactive	inactive	inactive	inactive				Nc1ncnc2ncn(CC(=O)c3c[nH]c4ccccc34)c12

More lines, now with the values behind:

Structure (SMILES)	inhibition [1]	inhibition [2]	inhibition [3]	inhibition [4]	inhibition [5]	inhibition [6]	inhibition [7]	inhibition [8]	inhibition [9]	inhibition [10]	inhibition [11]	IC50 [11] [µM]	IC50 [10] [µM]
Nc1ncnc2ncn(CC(=O)c3ccccc3)c12	inactive	inactive	inactive	inactive	inactive	inactive	inactive	inactive	inactive	inactive	inactive		
CN(C)c1ncnc2c1ncn2CC(=O)c1c[nH]c2ccccc12	inactive	inactive	inactive	inactive	inactive	inactive	inactive	inactive	inactive	inactive	inactive		
COc1ncnc2c1ncn2CC(=O)c1ccccc1	inactive	inactive	inactive	inactive	inactive	inactive	inactive	inactive	inactive	inactive	inactive		
COc1ncnc2ncn(CC(=O)c3ccccc3)c12	inactive	inactive	inactive	inactive	inactive	inactive	inactive	inactive	inactive	inactive	inactive		
Nc1ncnc2c1ncn2CC(=O)c1c[nH]c2ccccc12	inactive		inactive	inactive	inactive	inactive	inactive	inactive	inactive		inactive		95
